From ChEMBL document CHEMBL4316597, “Design, Synthesis, and Biological Evaluation of Itaconic Acid Derivatives as Potential Anti-Influenza Agents” (J Med Chem, 2019)
pEC50: −log10 of the molar value.

Columns and labels:
[1] = Cytotoxicity against MDCK cells assessed as cell death after 72 hrs by MTT assay; assay type: cell-based, Canis lupus familiaris; details: dog
Method in brief: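 MDCK or RD cells at 2 × 10^4/well in E10, overnight at 37 °C/5% CO2, DPBS wash, then exposed to graded compound concentrations for 72 h. MTT added for 3 h, formazan dissolved in DMSO, absorbance read at 570 nm. CC50 (50% cell death) by Reed–Muench.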

Influenza A virus = assay: Antiviral activity against Influenza A virus (A/WSN/33) infected in MDCK cells assessed as reduction in virus-induced cytopathic effect after 72 hrs by crystal violet-staining based assay; assay type: functional, organism-based; details: A/WSN/1933(H1N1)
Method in brief: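 Cells seeded at 2 × 10^4/well in E10 (DMEM, 10% FBS), 16–24 h at 37 °C/5% CO2, washed with DPBS, then infected at nine-fold TCID50 with or without serial compound concentrations. Influenza is run in MDCK and enterovirus/rhinovirus in RD. Incubated 72 h, fixed in 4% paraformaldehyde, stained with 0.1% crystal violet, and read for cell density. EC50 = 50% CPE inhibition by Reed–Muench; mean ± S.D. of at least three runs.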

[2] = Selectivity ratio of CC50 for MDCK cells to EC50 for Influenza A virus (A/WSN/33); assay type: toxicity; details: dog, read-out: Ratio CC50/EC50
Method in brief: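 SI is calculated as CC50 (MDCK, 72 h MTT) divided by EC50 (72 h crystal-violet CPE assay in MDCK).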

C=C(CC(=O)Nc1cc(C(F)(F)F)ccc1F)C(=O)O
CC50 at 72 h [1]: > 110 µM
pEC50 (Influenza A virus): < 4.30

C=C(CC(=O)Nc1cc(OC)ccc1F)C(=O)Nc1cc(OC)ccc1F
CC50 at 72 h [1]: > 110 µM
selectivity ratio [2]: > 229
pEC50 (Influenza A virus): 6.32

C=C(CC(=O)Nc1cc(Cl)ccc1F)C(=O)O
CC50 at 72 h [1]: > 110 µM
pEC50 (Influenza A virus): < 4.30

C=C(CC(=O)Nc1ccc(C(F)(F)F)cc1F)C(=O)O
CC50 at 72 h [1]: > 110 µM
pEC50 (Influenza A virus): < 4.30

C=C(CC(=O)Nc1cc(C(F)(F)F)ccc1F)C(=O)Nc1cc(C(F)(F)F)ccc1F
CC50 at 72 h [1]: 15 µM
selectivity ratio [2]: 136
pEC50 (Influenza A virus): 6.96

C=C(CC(=O)Nc1ccc(Cl)cc1F)C(=O)O
CC50 at 72 h [1]: > 110 µM
pEC50 (Influenza A virus): < 4.30

C=C(CC(=O)Nc1ccc(OC)cc1F)C(=O)Nc1ccc(OC)cc1F
CC50 at 72 h [1]: > 110 µM
selectivity ratio [2]: > 3
pEC50 (Influenza A virus): 4.51

C=C(CC(=O)NCc1ccc(F)cc1F)C(=O)NCc1ccc(F)cc1F
CC50 at 72 h [1]: > 110 µM
pEC50 (Influenza A virus): < 4.30

C=C(CC(=O)Nc1cc(F)ccc1F)C(=O)O
CC50 at 72 h [1]: > 110 µM
pEC50 (Influenza A virus): < 4.30

C=C(CC(=O)Nc1ccc(F)cc1Br)C(=O)Nc1ccc(F)cc1Br
CC50 at 72 h [1]: > 110 µM
selectivity ratio [2]: > 42
pEC50 (Influenza A virus): 5.59

C=C(CC(=O)Nc1ccc(F)cc1F)C(=O)O
CC50 at 72 h [1]: > 110 µM
pEC50 (Influenza A virus): < 4.30

C=C(CC(=O)NCc1cc(F)ccc1F)C(=O)NCc1cc(F)ccc1F
CC50 at 72 h [1]: > 110 µM
pEC50 (Influenza A virus): < 4.30

C=C(CC(=O)Nc1ccc(Br)cc1Br)C(=O)Nc1ccc(Br)cc1Br
CC50 at 72 h [1]: > 110 µM
selectivity ratio [2]: > 2
pEC50 (Influenza A virus): 4.38
